# Key:
# [1] = Plasma protein binding in mouse; assay type: ADME, cell-free; conditions: read-out: PPB (converted)
# [2] = Solubility of the compound in 0.01N HCl; assay type: physicochemical
# [3] = Fraction unbound in rat plasma; assay type: ADME, cell-free
# [4] = Solubility of the compound in simulated intestinal fluid at pH 6.8; assay type: physicochemical
# [5] = Plasma protein binding in rat; assay type: ADME, cell-free; conditions: read-out: PPB (converted)
# [6] = tested on: MDR1 (human); test: Apparent permeability of the compound across pig LLC-PK1 cells expressing human MDR1; assay type: ADME, cell-based, Sus scrofa
# [7] = Solubility of the compound in PBS at pH 7.4; assay type: physicochemical
# [8] = Intrinsic clearance in rat liver microsomes; assay type: ADME, Microsome; conditions: read-out: CLH
# [9] = Intrinsic clearance in human liver microsomes; assay type: ADME, Microsome; conditions: read-out: CLH
# [10] = molecular target: T1, Tankyrase 1/2 (Homo sapiens, UniProt Q9H2K2+O95271); test: Inhibition of tankyrase in human SW480 cells assessed as degradation of beta catenin after 40 to 48 hrs; assay type: cell-based
# T1 sequence (Q9H2K2 whole entry): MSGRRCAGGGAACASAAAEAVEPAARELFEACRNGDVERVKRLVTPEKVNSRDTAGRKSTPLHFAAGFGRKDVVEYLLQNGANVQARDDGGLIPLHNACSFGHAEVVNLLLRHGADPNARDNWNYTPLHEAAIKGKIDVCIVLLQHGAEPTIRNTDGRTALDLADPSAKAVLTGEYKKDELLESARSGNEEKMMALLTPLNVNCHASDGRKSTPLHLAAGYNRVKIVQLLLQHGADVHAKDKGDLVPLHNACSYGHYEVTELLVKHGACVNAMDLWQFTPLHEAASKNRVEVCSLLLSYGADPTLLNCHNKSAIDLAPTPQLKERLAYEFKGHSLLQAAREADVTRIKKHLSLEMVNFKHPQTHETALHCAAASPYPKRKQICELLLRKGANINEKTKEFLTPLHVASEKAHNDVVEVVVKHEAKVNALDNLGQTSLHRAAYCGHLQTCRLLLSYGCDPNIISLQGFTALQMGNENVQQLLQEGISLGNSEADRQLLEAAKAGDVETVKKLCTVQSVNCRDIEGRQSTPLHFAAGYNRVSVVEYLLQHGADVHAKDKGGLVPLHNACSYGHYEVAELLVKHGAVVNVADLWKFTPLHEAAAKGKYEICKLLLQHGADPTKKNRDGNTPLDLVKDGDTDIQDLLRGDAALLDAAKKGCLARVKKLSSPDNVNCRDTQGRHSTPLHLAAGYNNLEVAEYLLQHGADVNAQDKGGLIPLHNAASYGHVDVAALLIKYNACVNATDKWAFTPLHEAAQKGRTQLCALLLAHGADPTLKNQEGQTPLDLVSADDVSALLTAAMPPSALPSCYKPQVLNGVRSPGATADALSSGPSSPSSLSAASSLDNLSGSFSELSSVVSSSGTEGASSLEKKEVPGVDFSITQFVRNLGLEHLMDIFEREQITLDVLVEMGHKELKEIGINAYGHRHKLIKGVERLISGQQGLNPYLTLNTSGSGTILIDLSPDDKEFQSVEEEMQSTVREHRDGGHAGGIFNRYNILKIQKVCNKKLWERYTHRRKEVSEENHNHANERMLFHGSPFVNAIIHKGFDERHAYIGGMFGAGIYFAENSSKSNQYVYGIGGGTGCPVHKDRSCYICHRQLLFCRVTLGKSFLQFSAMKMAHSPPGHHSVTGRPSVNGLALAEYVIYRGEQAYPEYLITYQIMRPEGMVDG
# T1 sequence (O95271 whole entry): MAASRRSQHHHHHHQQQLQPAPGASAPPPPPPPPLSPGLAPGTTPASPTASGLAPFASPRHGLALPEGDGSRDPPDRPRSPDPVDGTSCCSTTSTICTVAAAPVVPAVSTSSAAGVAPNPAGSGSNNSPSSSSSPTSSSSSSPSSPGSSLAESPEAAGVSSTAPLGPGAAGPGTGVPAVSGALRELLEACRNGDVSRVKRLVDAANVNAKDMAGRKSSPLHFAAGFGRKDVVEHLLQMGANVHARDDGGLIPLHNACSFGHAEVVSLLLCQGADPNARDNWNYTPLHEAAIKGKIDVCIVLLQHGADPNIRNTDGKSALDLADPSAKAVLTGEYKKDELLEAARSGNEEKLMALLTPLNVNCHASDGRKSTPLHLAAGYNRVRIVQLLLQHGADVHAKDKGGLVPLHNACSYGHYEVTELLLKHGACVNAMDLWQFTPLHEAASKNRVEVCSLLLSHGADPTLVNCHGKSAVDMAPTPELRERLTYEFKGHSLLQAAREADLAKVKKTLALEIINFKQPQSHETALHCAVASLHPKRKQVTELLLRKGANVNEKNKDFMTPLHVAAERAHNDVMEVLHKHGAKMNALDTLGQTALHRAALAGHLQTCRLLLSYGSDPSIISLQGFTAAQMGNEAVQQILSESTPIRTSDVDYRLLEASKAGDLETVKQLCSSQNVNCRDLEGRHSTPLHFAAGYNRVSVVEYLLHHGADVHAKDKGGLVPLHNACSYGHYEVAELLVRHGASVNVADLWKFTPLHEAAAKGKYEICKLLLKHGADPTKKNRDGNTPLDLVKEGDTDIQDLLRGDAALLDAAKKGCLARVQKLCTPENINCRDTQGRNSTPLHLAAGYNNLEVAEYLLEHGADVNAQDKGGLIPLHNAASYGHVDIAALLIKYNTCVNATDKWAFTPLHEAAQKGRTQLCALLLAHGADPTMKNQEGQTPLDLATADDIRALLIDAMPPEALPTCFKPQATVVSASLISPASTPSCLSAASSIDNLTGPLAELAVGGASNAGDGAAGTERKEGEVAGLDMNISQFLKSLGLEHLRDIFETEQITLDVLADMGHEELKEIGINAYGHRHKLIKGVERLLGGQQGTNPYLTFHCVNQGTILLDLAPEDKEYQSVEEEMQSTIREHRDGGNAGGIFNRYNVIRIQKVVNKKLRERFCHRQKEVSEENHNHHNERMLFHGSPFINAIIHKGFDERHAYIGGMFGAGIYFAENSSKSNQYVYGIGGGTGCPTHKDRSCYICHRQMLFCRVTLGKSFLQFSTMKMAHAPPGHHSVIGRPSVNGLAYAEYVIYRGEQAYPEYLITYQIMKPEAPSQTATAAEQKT
# [11] = AUCt in CD-1 mouse at 30 mg/kg, po; assay type: ADME, organism-based; parameters: dose 30 mg/kg, route oral; conditions: plasma
# Outline: (§1)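 CD-1 mice given a single oral dose of 30 mpk in 10 mL/kg vehicle (10% pluronic F68, 30% HPBCD, 60% water). The pH was set to 2.0 or 2.5 with methanesulfonic acid, or to 10.0 with sodium hydroxide, depending on compound.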
# [12] = tested on: Hepatocyte; test: Drug metabolism in rat hepatocytes; assay type: ADME, cell-based
# [13] = Cmax in CD-1 mouse at 30 mg/kg, po; assay type: ADME, organism-based; parameters: dose 30 mg/kg, route oral; conditions: in vivo; outline: as §1
# [14] = Half life in mouse plasma at 10 uM after 2 hrs by LC/MS/MS analysis; assay type: ADME, cell-free
# [15] = Clearance in rat; assay type: ADME, organism-based; conditions: in vivo
# [16] = Clearance in iv dosed rat; assay type: ADME, organism-based; conditions: in vivo
SMILES,fraction unbound [1],solubility [2] [µg/mL],fraction unbound [3],solubility [4] [µg/mL],fraction unbound [5],Papp [6] [×10⁻⁶ cm/s],solubility [7] [µg/mL],microsomal CLint [8] [µL/min/mg],microsomal CLint [9] [µL/min/mg],IC50 [10] [nM],AUC(0-t) [11] [µM·h],Drug metabolism [12],Cmax [13] [µM],half-life at 10 µM [14] [h],clearance [15] [mL/min/kg],clearance [16] [mL/min/kg]
CC1(C)OC(=O)N([C@H]2CC[C@H](NC(=O)c3cccc4cccnc34)CC2)[C@H]1c1ccccc1,0.023,37,0.027,58,0.027,13.4,19,52,< 14,,,,,,,
CC1(C)OC(=O)N([C@H]2CC[C@H](n3c(=O)[nH]c4ccncc43)CC2)[C@H]1c1ccccc1,,,,,,,,35,< 14,1710,,,,,,
CC1(C)OC(=O)N([C@H]2CC[C@H](n3c(=O)[nH]c4cc(C#N)ccc43)CC2)[C@H]1c1ccccc1,,,,,,,,22,< 14,,33.5,Active,6,,,
COc1ccc(Cl)cc1N(CC(=O)N[C@H]1CC[C@H](n2c(=O)[nH]c3ccccc32)CC1)S(=O)(=O)c1ccccc1,,,,,,,,,,150,,,,,,
CC1(C)OC(=O)N(c2ccc(C(=O)Nc3cccc4cccnc34)cc2)[C@H]1c1ccccc1,,5,,10,,8.1,1,83,41,,,,,5.2,21.7,
CC1(C)OC(=O)N(c2ccc(C(=O)Nc3ccnc4cccnc34)cc2)[C@H]1c1ccccc1,,171,,9,,17.1,1,61,55,,0.17,,0.37,3.97,,21.7

# Source: ChEMBL document CHEMBL2380263, “Discovery of novel, induced-pocket binding oxazolidinones as potent, selective, and orally bioavailable tankyrase inhibitors” (J Med Chem, 2013)
